Results taken from ChEMBL document CHEMBL1154099, “Synthesis and evaluation of in vitro anti-microbial and anti-tubercular activity of 2-styryl benzimidazoles” (2009).
Values after ≈ are worked out from the molar mass of the structure shown.

Tests used:
Type in all cases: functional
Staphylococcus aureus = test: Antibacterial activity against Staphylococcus aureus ATCC 25923 after 18 to 20 hrs by twofold tube dilution method
In short: (§1)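 Bacterial cultures grown 18–24 h at 37 ± 1 °C in Mueller–Hinton Broth. Testing by twofold tube dilution in Mueller–Hinton Broth, pH 7.4. Inoculated broth-only tubes served as controls. MIC taken as the lowest concentration preventing visible growth.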

Enterococcus faecalis = test: Antibacterial activity against Enterococcus faecalis ATCC 29212 after 18 to 20 hrs by twofold tube dilution method; in short: as §1
Klebsiella pneumoniae = test: Antibacterial activity against Klebsiella pneumoniae ATCC 13883 after 18 to 20 hrs by twofold tube dilution method; in short: as §1
Escherichia coli = test: Antibacterial activity against Escherichia coli ATCC 25922 after 18 to 20 hrs by twofold tube dilution method; in short: as §1
Candida albicans = test: Antifungal activity against Candida albicans ATCC 10145 after 48 hrs by twofold tube dilution method; conditions: ATCC 10145, 48 h
In short: (§2)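 Fungi maintained in Sabouraud Dextrose Broth for 48 h at 25 ± 1 °C. Testing by twofold dilution in Sabouraud Dextrose Broth, pH 7.4, with DMSO stocks serially diluted from 125 to 1 µg/ml. Inoculated broth-only tubes served as controls. After 48 h at 25 ± 1 °C, the last tube showing no growth was recorded as the MIC.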

Aspergillus fumigatus = test: Antifungal activity against Aspergillus fumigatus after 48 hrs by twofold tube dilution method; in short: as §2
[1] = system: Mycobacterium tuberculosis; test: Antitubercular activity against Mycobacterium tuberculosis H37Rv by microplate alamar blue assay
In short: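 M. tuberculosis H37Rv, with compounds that reached at least 90% inhibition in the primary screen. Serial dilution to lower concentrations, microplate Alamar blue assay. MIC taken as the lowest inhibitory concentration. Streptomycin used as reference.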

[2] = system: Mycobacterium tuberculosis; test: Antitubercular activity against Mycobacterium tuberculosis H37Rv at 7.25 ug/ml by microplate alamar blue assay
In short: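 M. tuberculosis H37Rv (ATCC 27294) in BACTEC 12B medium, broth microdilution with microplate Alamar blue read-out. Primary screen at a single concentration of 7.25 µg/ml. Result expressed as percent inhibition.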

Row | SMILES | MIC (Staphylococcus aureus) | MIC (Enterococcus faecalis) | MIC (Klebsiella pneumoniae) | MIC (Escherichia coli) | MIC (Candida albicans) | MIC (Aspergillus fumigatus) | MIC [1] | inhibition at 7.25 µg/mL [2]
1 | Oc1cccc(/C=C/c2nc3cc(Br)ccc3[nH]2)c1 | 1 µg/mL (≈ 3.17 µM) | 1 µg/mL (≈ 3.17 µM) | 4 µg/mL (≈ 12.7 µM) | 4 µg/mL (≈ 12.7 µM) | 4 µg/mL (≈ 12.7 µM) | 8 µg/mL (≈ 25.4 µM) | > 75 µg/mL | 
2 | Brc1ccc2[nH]c(/C=C/c3ccc4c(c3)OCO4)nc2c1 | 8 µg/mL (≈ 23.3 µM) | 31.2 µg/mL (≈ 91.1 µM) | 16.1 µg/mL (≈ 47 µM) | 31.2 µg/mL (≈ 91.1 µM) | 31.2 µg/mL (≈ 91.1 µM) | 31.2 µg/mL (≈ 91.1 µM) | > 75 µg/mL | 
3 | O=[N+]([O-])c1ccc2[nH]c(/C=C/c3ccccc3)nc2c1 | 8 µg/mL (≈ 30.2 µM) | 31.2 µg/mL (≈ 118 µM) | 4 µg/mL (≈ 15.1 µM) | 31.2 µg/mL (≈ 118 µM) | 16.1 µg/mL (≈ 60.8 µM) | 16.1 µg/mL (≈ 60.8 µM) | > 75 µg/mL | 
4 | Cc1ccc(/C=C/c2nc3cc([N+](=O)[O-])ccc3[nH]2)cc1 | 4 µg/mL (≈ 14.3 µM) | 16.1 µg/mL (≈ 57.7 µM) | 16.1 µg/mL (≈ 57.7 µM) | 62.5 µg/mL (≈ 224 µM) | 31.2 µg/mL (≈ 112 µM) | 31.2 µg/mL (≈ 112 µM) | > 75 µg/mL | 
5 | Clc1ccc(/C=C/c2nc3cc(Br)ccc3[nH]2)c(Cl)c1 | 16.1 µg/mL (≈ 43.8 µM) | 8 µg/mL (≈ 21.7 µM) | 2 µg/mL (≈ 5.43 µM) | 31.2 µg/mL (≈ 84.9 µM) | 31.2 µg/mL (≈ 84.9 µM) | 16.1 µg/mL (≈ 43.8 µM) | > 75 µg/mL | 76%
6 | Brc1ccc2[nH]c(/C=C/c3ccccc3)nc2c1 | 2 µg/mL (≈ 6.69 µM) | 16.1 µg/mL (≈ 53.9 µM) | 31.2 µg/mL (≈ 104 µM) | 16.1 µg/mL (≈ 53.9 µM) | 8 µg/mL (≈ 26.7 µM) | 8 µg/mL (≈ 26.7 µM) | > 75 µg/mL | 83%
7 | O=[N+]([O-])c1ccc2[nH]c(/C=C/c3ccc4c(c3)OCO4)nc2c1 | 31.2 µg/mL (≈ 101 µM) | 31.2 µg/mL (≈ 101 µM) | 62.5 µg/mL (≈ 202 µM) | 31.2 µg/mL (≈ 101 µM) | 16.1 µg/mL (≈ 52.1 µM) | 16.1 µg/mL (≈ 52.1 µM) | > 75 µg/mL | 
8 | O=[N+]([O-])c1ccc2[nH]c(/C=C/c3ccc(Cl)cc3Cl)nc2c1 | 31.2 µg/mL (≈ 93.5 µM) | 31.2 µg/mL (≈ 93.5 µM) | 62.5 µg/mL (≈ 187 µM) | 62.5 µg/mL (≈ 187 µM) | 16.1 µg/mL (≈ 48.2 µM) | 31.2 µg/mL (≈ 93.5 µM) | > 75 µg/mL | 45%
9 | COc1ccc(/C=C/c2nc3cc([N+](=O)[O-])ccc3[nH]2)cc1OC | 31.2 µg/mL (≈ 96.1 µM) | 31.2 µg/mL (≈ 96.1 µM) | 16.1 µg/mL (≈ 49.6 µM) | 31.2 µg/mL (≈ 96.1 µM) | 16.1 µg/mL (≈ 49.6 µM) | 31.2 µg/mL (≈ 96.1 µM) | > 75 µg/mL | 
10 | COc1ccc(/C=C/c2nc3cc(Br)ccc3[nH]2)cc1OC | 2 µg/mL (≈ 5.57 µM) | 2 µg/mL (≈ 5.57 µM) | 8 µg/mL (≈ 22.3 µM) | 31.2 µg/mL (≈ 87 µM) | 1 µg/mL (≈ 2.78 µM) | 2 µg/mL (≈ 5.57 µM) | > 75 µg/mL | 54%
11 | O=[N+]([O-])c1ccc2[nH]c(/C=C/c3cccc(O)c3)nc2c1 | 4 µg/mL (≈ 14.2 µM) | 31.2 µg/mL (≈ 111 µM) | 31.2 µg/mL (≈ 111 µM) | 31.2 µg/mL (≈ 111 µM) | 31.2 µg/mL (≈ 111 µM) | 62.5 µg/mL (≈ 222 µM) | > 75 µg/mL | 
12 | Cc1ccc(/C=C/c2nc3cc(Br)ccc3[nH]2)cc1 | 31.2 µg/mL (≈ 99.8 µM) | 31.2 µg/mL (≈ 99.8 µM) | 8 µg/mL (≈ 25.5 µM) | 16 µg/mL (≈ 51.1 µM) | 4 µg/mL (≈ 12.8 µM) | 8 µg/mL (≈ 25.5 µM) | > 75 µg/mL | 63%
13 | O=C(O)c1cn(C2CC2)c2cc(N3CCNCC3)c(F)cc2c1=O [CIPROFLOXACIN] | 0.78 µg/mL (≈ 2.35 µM) | 0.7 µg/mL (≈ 2.11 µM) | 0.19 µg/mL (≈ 0.573 µM) |  |  |  |  | 
14 | OC(Cn1cncn1)(Cn1cncn1)c1ccc(F)cc1F [FLUCONAZOLE] |  |  |  |  | 2 µg/mL (≈ 6.53 µM) | 2 µg/mL (≈ 6.53 µM) |  | 
15 | CN[C@@H]1[C@H](O[C@H]2[C@H](O[C@H]3[C@H](O)[C@@H](O)[C@H](N=C(N)N)[C@@H](O)[C@@H]3N=C(N)N)O[C@@H](C)[C@]2(O)C=O)O[C@@H](CO)[C@H](O)[C@H]1O [STREPTOMYCIN] |  |  |  |  |  |  |  | 100%
